Assay results from ChEMBL document CHEMBL3297731, “The design and discovery of water soluble 4-substituted-2,6-dimethylfuro[2,3-d]pyrimidines as multitargeted receptor tyrosine kinase inhibitors and microtubule targeting antitumor agents” (Bioorg Med Chem, 2014).
Active and inactive are the calls of the source. The rule behind the calls is not given here.

Columns and labels:
[1] = biological target: Vascular endothelial growth factor receptor 2 (Homo sapiens, UniProt P35968); type: cell-based, U-251
[2] = biological target: Platelet-derived growth factor receptor beta (Homo sapiens, UniProt P09619); assay: Inhibition of PDGFRbeta in human SH-SY5Y cells by phosphotyrosine ELISA assay; type: cell-based
[3] = biological target: Epidermal growth factor receptor (Homo sapiens, UniProt P00533); type: cell-based, A-431
Chorioallantoic membrane = assay: Antiangiogenic activity in fertile leghorn chicken egg Chorioallantoic membrane assessed as inhibition of human VEGF-165/bFGF-induced angiogenesis after 48 hrs by CAM assay; type: functional, tissue-based; settings: Gallus gallus
A-431 = assay: Cytotoxicity against human A431 cells by SRB assay; type: functional, cell-based
HeLa [4] = assay: Antiproliferative activity against human HeLa cells expressing beta3-tubulin; type: functional, cell-based
SK-OV-3 [5] = assay: Antiproliferative activity against human SKOV3 cells expressing MDR1/M-6-6; type: functional, cell-based
MDA-MB-435 [6] = assay: Antiproliferative activity against human MDA-MB-435 cells; type: functional, cell-based
HeLa [7] = assay: Antiproliferative activity against human HeLa cells; type: functional, cell-based
SK-OV-3 [8] = assay: Antiproliferative activity against human SKOV3 cells; type: functional, cell-based
HUVEC = assay: Cytotoxicity against HUVEC; type: cell-based; settings: Homo sapiens
Mus musculus [9] = assay: Toxicity in luciferase/GFP-tagged mouse 4T1 cells allografted in BALBc/J mouse assessed as body weight loss at 50 mg/kg twice weekly starting at day 7 and continuing to day 32; type: organism-based; parameters: dose 50 mg/kg; settings: in vivo
How it was run: (§1)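 750 4T1-Luc2/GFP cells (>98% GFP+) in PBS/1 mM EDTA implanted into fat pad #4 of 8 wk female BALB/c mice. MTD doses given twice weekly (docetaxel weekly), day 7 to day 32; DMSO/solutol-15/D5W vehicle. Calipers, ellipsoid volume; weights before each dose; 7-10 mice per group; lungs imaged fresh by fluorescence at day 33.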

Mus musculus [10] = assay: Toxicity in human MDA-MB-435 cells […] assessed as increase in body weight at 50 mg/kg; type: organism-based; parameters: dose 50 mg/kg; settings: in vivo
MDA-MB-468 = assay: Cytotoxicity against human triple negative MDA-MB-468 cells; type: functional, cell-based
MCF7 [11] = assay: Cytotoxicity against human taxoid-resistant MCF7 cells; type: functional, cell-based
in vivo = settings: BALBc/J, mouse
4T1 [12] = assay: Cytotoxicity against mouse triple negative 4T1 cells; type: functional, cell-based
MCF7 [13] = assay: Cytotoxicity against human ER-positive MCF7 cells; type: functional, cell-based
MDA-MB-231 = assay: Cytotoxicity against human triple negative MDA-MB-231 cells; type: functional, cell-based
[14] = tested on: MDA-MB-435 (Homo sapiens); assay: Induction of apoptosis in human MDA-MB-435 cells assessed as PARP cleavage at 75 nM after 18 hrs by Western blot analysis
HeLa [15] = assay: Cell cycle arrest in human HeLa cells assessed as accumulation at G2/M phase after 18 hrs by flow cytometric analysis; type: functional, cell-based
How it was run: (§2)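 HeLa cells allowed to adhere 24 h, then drug-treated (18 h per legend; harvest stated 24 h in methods). Stained with Krishan's reagent; DNA content measured by flow cytometry.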

MDA-MB-435 [16] = assay: Antitumor activity against human MDA-MB-435 cells […] assessed as decrease in tumor growth at 50 mg/kg relative to untreated control; type: functional, organism-based; parameters: dose 50 mg/kg
HeLa [17] = assay: Cell cycle arrest in human HeLa cells assessed as effect on accumulation at G1 phase at 40 to 50 nM after 18 hrs by flow cytometric analysis; type: functional, cell-based
How it was run: as §2

HeLa [18] = assay: Cell cycle arrest in human HeLa cells assessed as accumulation at G2/M phase at 40 to 50 nM after 18 hrs by flow cytometric analysis; type: functional, cell-based
How it was run: as §2

Tubulin (Sus scrofa) = Tubulin (Sus scrofa) (UniProt P02554+P02550); settings: 5 uM
MDA-MB-435 [19] = assay: Antitumor activity against human MDA-MB-435 cells […] assessed as decrease in tumor vascular density at 50 mg/kg by CD31/PECAM-1 immunohistochemical staining; type: functional, organism-based; parameters: dose 50 mg/kg
4T1 [20] = assay: Antitumor activity against luciferase/GFP-tagged mouse 4T1 cells allografted in BALBc/J mouse assessed as reduction in tumor size at 50 mg/kg twice weekly starting at day 7 and continuing to day 32; type: functional, organism-based; parameters: dose 50 mg/kg
How it was run: as §1

4T1 [21] = assay: Antitumor activity against luciferase/GFP-tagged mouse 4T1 cells allografted in BALBc/J mouse assessed as reduction in primary tumor growth at 50 mg/kg twice weekly starting at day 7 and continuing to day 32; type: functional, organism-based; parameters: dose 50 mg/kg
How it was run: as §1

4T1 [22] = assay: Antitumor activity against luciferase/GFP-tagged mouse 4T1 cells allografted in BALBc/J mouse assessed as reduction in number of lung metastases at 50 mg/kg twice weekly starting at day 7 and continuing to day 32; type: functional, organism-based; parameters: dose 50 mg/kg
How it was run: as §1

[23] = tested on: MDA-MB-435 (Homo sapiens); assay: Induction of apoptosis in human MDA-MB-435 cells assessed as PARP cleavage at 75 nM after 18 to 36 hrs by Western blot analysis
[24] = Growth inhibition of human MOLT4 cells by SRB assay; type: functional; settings: MOLT-4
Tubulin = Tubulin (Sus scrofa, UniProt P02554+P02550); assay: Inhibition of pig brain tubulin polymerization by spectrophotometric analysis
MDA-MB-435 [25] = assay: Cytotoxicity against human MDA-MB-435 cells; type: functional, cell-based
4T1 [26] = assay: Antitumor activity against luciferase/GFP-tagged mouse 4T1 cells allografted in BALBc/J mouse assessed as reduction in primary tumor growth at 35 mg/kg twice weekly starting at day 7 and continuing to day 32; type: functional, organism-based; parameters: dose 35 mg/kg
How it was run: as §1

Platelet-derived growth factor receptor beta, sequence (P09619 whole entry): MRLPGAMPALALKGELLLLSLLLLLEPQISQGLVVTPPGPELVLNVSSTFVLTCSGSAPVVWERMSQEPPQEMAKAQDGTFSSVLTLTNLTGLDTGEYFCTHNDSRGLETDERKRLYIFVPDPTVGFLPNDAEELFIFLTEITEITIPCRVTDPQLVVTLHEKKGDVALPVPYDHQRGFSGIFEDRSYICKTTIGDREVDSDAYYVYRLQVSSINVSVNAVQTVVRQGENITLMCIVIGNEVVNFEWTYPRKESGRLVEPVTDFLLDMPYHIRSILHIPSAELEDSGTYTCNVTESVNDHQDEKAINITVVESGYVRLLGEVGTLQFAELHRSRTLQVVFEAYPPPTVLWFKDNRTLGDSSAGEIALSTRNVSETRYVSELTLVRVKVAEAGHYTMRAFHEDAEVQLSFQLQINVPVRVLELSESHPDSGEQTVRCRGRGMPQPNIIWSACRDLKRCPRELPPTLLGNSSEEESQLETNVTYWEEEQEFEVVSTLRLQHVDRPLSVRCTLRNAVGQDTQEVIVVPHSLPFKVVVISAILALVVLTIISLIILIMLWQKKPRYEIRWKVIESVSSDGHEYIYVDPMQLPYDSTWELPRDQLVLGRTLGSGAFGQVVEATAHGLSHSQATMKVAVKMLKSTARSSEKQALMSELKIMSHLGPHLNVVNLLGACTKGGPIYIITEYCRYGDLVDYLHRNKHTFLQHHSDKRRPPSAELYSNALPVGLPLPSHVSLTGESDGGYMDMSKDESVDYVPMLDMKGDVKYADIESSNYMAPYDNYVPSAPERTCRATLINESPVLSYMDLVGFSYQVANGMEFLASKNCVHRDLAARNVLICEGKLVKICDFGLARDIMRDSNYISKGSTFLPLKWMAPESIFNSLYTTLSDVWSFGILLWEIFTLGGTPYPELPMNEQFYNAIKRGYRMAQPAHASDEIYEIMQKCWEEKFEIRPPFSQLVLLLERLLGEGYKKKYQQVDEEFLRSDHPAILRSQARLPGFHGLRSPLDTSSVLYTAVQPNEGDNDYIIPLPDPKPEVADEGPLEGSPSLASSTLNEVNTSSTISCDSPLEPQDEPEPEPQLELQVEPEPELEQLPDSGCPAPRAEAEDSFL
Epidermal growth factor receptor, sequence (P00533 whole entry): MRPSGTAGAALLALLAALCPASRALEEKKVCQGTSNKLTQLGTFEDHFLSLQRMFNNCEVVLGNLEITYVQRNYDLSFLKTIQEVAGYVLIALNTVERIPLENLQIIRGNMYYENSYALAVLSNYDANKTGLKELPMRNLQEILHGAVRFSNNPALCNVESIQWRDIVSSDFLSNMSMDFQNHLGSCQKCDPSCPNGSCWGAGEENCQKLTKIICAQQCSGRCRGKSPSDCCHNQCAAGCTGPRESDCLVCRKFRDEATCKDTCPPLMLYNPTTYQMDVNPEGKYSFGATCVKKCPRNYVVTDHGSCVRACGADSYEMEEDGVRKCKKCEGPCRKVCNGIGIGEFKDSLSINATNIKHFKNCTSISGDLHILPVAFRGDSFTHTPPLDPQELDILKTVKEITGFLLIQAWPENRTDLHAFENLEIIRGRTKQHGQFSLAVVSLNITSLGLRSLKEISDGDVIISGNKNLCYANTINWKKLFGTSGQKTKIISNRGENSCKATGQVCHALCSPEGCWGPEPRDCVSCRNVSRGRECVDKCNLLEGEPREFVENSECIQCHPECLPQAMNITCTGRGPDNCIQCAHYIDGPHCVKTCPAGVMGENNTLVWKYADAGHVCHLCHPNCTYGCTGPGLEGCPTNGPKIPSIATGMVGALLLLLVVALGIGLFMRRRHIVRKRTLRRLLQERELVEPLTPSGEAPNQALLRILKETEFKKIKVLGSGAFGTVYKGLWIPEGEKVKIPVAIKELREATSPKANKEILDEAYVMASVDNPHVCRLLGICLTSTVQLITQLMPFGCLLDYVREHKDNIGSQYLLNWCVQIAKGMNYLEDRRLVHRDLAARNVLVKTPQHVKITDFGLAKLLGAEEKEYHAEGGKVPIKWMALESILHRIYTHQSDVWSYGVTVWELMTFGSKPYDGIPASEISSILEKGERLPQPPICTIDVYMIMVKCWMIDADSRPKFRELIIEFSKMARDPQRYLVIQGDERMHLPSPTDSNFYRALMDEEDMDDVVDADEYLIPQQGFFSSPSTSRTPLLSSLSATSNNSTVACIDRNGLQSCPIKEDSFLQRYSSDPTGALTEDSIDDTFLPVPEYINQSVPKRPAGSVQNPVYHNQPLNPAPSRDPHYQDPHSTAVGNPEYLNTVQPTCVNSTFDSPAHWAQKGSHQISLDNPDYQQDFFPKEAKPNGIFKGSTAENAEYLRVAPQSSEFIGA
Vascular endothelial growth factor receptor 2, sequence (P35968 whole entry): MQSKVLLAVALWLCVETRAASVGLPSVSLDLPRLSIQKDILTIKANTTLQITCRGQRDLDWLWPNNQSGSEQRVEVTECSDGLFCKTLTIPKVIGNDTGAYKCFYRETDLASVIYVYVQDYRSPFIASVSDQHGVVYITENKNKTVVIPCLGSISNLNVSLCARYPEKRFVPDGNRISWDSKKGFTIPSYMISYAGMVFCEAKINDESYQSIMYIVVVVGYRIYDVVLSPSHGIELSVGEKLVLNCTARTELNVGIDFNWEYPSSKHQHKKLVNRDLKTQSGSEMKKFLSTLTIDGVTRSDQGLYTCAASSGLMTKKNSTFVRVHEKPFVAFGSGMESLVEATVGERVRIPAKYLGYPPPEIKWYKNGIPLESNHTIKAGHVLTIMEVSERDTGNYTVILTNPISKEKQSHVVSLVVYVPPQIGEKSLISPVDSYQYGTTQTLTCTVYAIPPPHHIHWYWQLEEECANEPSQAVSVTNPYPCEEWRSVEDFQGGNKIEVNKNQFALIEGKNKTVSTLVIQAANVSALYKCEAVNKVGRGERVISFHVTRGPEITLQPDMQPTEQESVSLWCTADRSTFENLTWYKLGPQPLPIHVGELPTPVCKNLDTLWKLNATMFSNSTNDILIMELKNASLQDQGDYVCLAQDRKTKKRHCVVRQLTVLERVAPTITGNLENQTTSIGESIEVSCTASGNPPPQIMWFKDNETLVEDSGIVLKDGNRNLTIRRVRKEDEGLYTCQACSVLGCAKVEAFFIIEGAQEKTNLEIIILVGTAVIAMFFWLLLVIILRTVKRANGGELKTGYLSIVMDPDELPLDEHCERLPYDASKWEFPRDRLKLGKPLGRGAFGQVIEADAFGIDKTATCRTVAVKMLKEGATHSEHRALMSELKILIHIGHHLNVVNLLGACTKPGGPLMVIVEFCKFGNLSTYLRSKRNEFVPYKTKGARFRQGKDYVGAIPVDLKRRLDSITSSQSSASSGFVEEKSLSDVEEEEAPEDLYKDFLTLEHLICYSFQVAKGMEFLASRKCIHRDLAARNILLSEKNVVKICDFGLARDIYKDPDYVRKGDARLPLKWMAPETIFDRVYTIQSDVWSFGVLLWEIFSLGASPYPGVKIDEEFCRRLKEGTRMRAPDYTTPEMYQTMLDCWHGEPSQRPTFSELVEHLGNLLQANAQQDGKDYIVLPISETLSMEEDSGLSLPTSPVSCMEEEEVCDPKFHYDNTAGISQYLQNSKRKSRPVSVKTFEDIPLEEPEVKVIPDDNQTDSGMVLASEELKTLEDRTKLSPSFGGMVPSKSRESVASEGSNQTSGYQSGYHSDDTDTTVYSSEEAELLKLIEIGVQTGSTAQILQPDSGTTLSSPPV
Tubulin (Sus scrofa), sequence (P02550 whole entry, looked up): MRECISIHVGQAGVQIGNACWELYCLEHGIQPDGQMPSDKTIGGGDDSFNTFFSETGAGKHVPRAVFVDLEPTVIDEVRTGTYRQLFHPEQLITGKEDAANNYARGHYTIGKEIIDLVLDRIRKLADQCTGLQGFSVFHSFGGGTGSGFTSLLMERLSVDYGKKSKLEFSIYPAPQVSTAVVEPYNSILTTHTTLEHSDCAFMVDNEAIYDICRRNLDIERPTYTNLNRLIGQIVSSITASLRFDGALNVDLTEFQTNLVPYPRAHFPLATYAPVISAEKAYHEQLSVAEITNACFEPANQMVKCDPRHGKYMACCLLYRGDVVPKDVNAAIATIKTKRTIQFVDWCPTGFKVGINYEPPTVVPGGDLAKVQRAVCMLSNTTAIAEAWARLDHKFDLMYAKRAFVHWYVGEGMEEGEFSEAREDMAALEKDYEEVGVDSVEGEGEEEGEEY
Tubulin (Sus scrofa), sequence (P02554 whole entry, looked up): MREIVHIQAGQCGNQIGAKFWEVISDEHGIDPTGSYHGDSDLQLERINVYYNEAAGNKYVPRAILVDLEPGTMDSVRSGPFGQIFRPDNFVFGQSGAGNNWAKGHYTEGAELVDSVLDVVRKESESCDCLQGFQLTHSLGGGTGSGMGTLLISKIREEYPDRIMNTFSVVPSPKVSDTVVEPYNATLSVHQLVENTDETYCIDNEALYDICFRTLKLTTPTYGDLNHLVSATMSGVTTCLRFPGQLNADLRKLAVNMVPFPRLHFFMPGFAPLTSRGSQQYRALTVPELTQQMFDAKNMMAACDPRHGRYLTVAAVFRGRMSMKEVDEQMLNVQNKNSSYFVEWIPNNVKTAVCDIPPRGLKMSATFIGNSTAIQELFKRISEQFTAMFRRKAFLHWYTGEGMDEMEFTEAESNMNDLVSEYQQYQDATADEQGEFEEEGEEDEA

SMILES: COc1ccc(Nc2nc(C)nc3oc(C)cc23)cc1
- IC50 [1]: 43.1 nM
- IC50 [2]: 63.5 nM
- IC50 [3]: 42.2 nM

SMILES: C#Cc1cccc(Nc2nc(C)nc3oc(C)cc23)c1
- IC50 [1]: 76.3 nM
- IC50 (Chorioallantoic membrane): 18200 nM
- IC50 [2]: 16.2 nM
- IC50 [3]: 30 nM

SMILES: Cc1nc(Nc2ccc(F)c(Cl)c2)c2cc(C)oc2n1
- IC50 [1]: 58.2 nM
- IC50 [3]: 30.2 nM

SMILES: COc1cccc2c1C(=O)c1c(O)c3c(c(O)c1C2=O)C[C@@](O)(C(=O)CO)C[C@@H]3O[C@H]1C[C@H](N)[C@H](O)[C@H](C)O1 [DOXORUBICIN]
- IC50 (A-431): 1.35 nM

SMILES: CCCN(c1ccc(OC)cc1)c1nc(C)nc2oc(C)cc12
- IC50 (HeLa [4]): 1500 nM
- IC50 (SK-OV-3 [5]): 3400 nM
- IC50 [1]: 8.5 nM
- IC50 (MDA-MB-435 [6]): 1400 nM
- IC50 (HeLa [7]): 1240 nM
- IC50 (Chorioallantoic membrane): 16700 nM
- IC50 [2]: 29.9 nM
- IC50 (SK-OV-3 [8]): 1600 nM

SMILES: Cc1nc(Nc2ccc(Cl)cc2)c2cc(C)oc2n1
- IC50 [1]: 70.2 nM
- IC50 [3]: 102 nM

SMILES: COc1ccc(N(C)c2nc(C)nc3oc(C)cc23)cc1.Cl
- IC50 (HeLa [4]): 44.7 nM
- IC50 (HUVEC): 172 nM
- Activity (Mus musculus [9]): Non-toxic
- Activity (Mus musculus [10]): Non-toxic
- IC50 (MDA-MB-468): 7.1 nM
- IC50 (MCF7 [11]): 130 nM
- MTD (in vivo): 50 mg/kg
- IC50 (4T1 [12]): 97.9 nM
- IC50 (MDA-MB-435 [6]): 47 nM
- IC50 (HeLa [7]): 40.6 nM
- IC50 (MCF7 [13]): 138 nM
- IC50 (MDA-MB-231): 148 nM

SMILES: COc1ccc(N(C)c2nc(C)nc3oc(C)cc23)cc1 [listing 1 of 2 here]
- Activity [14]: Active
- inhibition (HeLa [15]): Dose-dependent effect
- inhibition (MDA-MB-435 [16]): Active
- Activity (HeLa [17]): inactive
- Activity (HeLa [18]): Active
- inhibition (Tubulin (Sus scrofa)): 86%
- Activity (MDA-MB-435 [19]): Active
- inhibition (4T1 [20]): Active
- inhibition (4T1 [21]): Active
- inhibition (4T1 [22]): Active
- Activity [23]: Active

SMILES: Cc1nc(Nc2cccc3[nH]ccc23)c2cc(C)oc2n1
- IC50 [1]: 102 nM
- IC50 (Chorioallantoic membrane): 22600 nM
- IC50 [2]: 28.3 nM
- IC50 [3]: 90.2 nM

SMILES: COc1ccc(N(C)c2nc(C)nc3oc(C)cc23)cc1 [listing 2 of 2 here]
- GI50 [24]: 67.9 nM
- IC50 (Tubulin): 1900 nM

SMILES: CS(=O)(=O)CCNCc1ccc(-c2ccc3ncnc(Nc4ccc(OCc5cccc(F)c5)c(Cl)c4)c3c2)o1 [LAPATINIB]
- IC50 (MDA-MB-468): 83.2 nM
- IC50 (4T1 [12]): 10.4 nM
- IC50 (MDA-MB-435 [25]): 29.7 nM
- IC50 (MCF7 [13]): 64.9 nM
- IC50 (MDA-MB-231): 20 nM

SMILES: CCN(c1ccc(OC)cc1)c1nc(C)nc2oc(C)cc12
- IC50 (HeLa [4]): 206 nM
- IC50 (SK-OV-3 [5]): 270 nM
- IC50 [1]: 10.6 nM
- IC50 (MDA-MB-435 [6]): 137 nM
- IC50 (HeLa [7]): 167 nM
- IC50 (Chorioallantoic membrane): 19200 nM
- IC50 [2]: 27.1 nM
- IC50 [3]: 70.7 nM
- IC50 (SK-OV-3 [8]): 228 nM

SMILES: COc1ccc(N(c2nc(C)nc3oc(C)cc23)C(C)C)cc1
- IC50 (HeLa [4]): 4070 nM
- IC50 (SK-OV-3 [5]): 7400 nM
- IC50 [1]: 15.6 nM
- IC50 (MDA-MB-435 [6]): 3000 nM
- IC50 (HeLa [7]): 2900 nM
- IC50 (Chorioallantoic membrane): 18900 nM
- IC50 [2]: 23.1 nM
- IC50 [3]: 84.4 nM
- IC50 (SK-OV-3 [8]): 3800 nM

SMILES: CCCCN(c1ccc(OC)cc1)c1nc(C)nc2oc(C)cc12
- IC50 (HeLa [4]): > 10000 nM
- IC50 (SK-OV-3 [5]): > 10000 nM
- IC50 [1]: 34.4 nM
- IC50 (MDA-MB-435 [6]): > 10000 nM
- IC50 (HeLa [7]): > 10000 nM
- IC50 (Chorioallantoic membrane): 32600 nM
- IC50 [2]: 56.5 nM
- IC50 [3]: 340 nM
- IC50 (SK-OV-3 [8]): > 10000 nM

SMILES: Cc1nc(Nc2cccc3ccccc23)c2cc(C)oc2n1
- IC50 [1]: 32.2 nM
- IC50 [3]: 145 nM

SMILES: CC(=O)O[C@@]12CO[C@@H]1C[C@H](O)[C@@]1(C)C(=O)[C@H](O)C3=C(C)[C@@H](OC(=O)[C@H](O)[C@@H](NC(=O)OC(C)(C)C)c4ccccc4)C[C@@](O)([C@@H](OC(=O)c4ccccc4)[C@H]21)C3(C)C.O.O.O [DOCETAXEL]
- IC50 (HUVEC): 56.7 nM
- IC50 (MDA-MB-468): 69.1 nM
- IC50 (MCF7 [11]): > 1000 nM
- MTD (in vivo): 35 mg/kg
- IC50 (4T1 [12]): 63.4 nM
- inhibition (4T1 [26]): Active
- IC50 (MDA-MB-435 [25]): 2.7 nM
- IC50 (MCF7 [13]): 59.3 nM
- IC50 (MDA-MB-231): 16 nM

SMILES: CC(=O)O[C@H]1C(=O)[C@@]2(C)[C@H]([C@H](OC(=O)c3ccccc3)[C@]3(O)C[C@H](OC(=O)[C@H](O)[C@@H](NC(=O)c4ccccc4)c4ccccc4)C(C)=C1C3(C)C)[C@]1(OC(C)=O)CO[C@@H]1C[C@@H]2O [PACLITAXEL]
- IC50 (MDA-MB-435 [6]): 1.93 nM

SMILES: CCN(CC)CCNC(=O)c1c(C)[nH]c(/C=C2\C(=O)Nc3ccc(F)cc32)c1C [SUNITINIB]
- IC50 (HUVEC): 11.8 nM
- IC50 (MDA-MB-468): 6.1 nM
- IC50 (MCF7 [11]): 29.3 nM
- IC50 (4T1 [12]): 16 nM
- IC50 (MDA-MB-435 [25]): 9.7 nM
- IC50 (MCF7 [13]): 27.1 nM
- IC50 (MDA-MB-231): 22.3 nM

SMILES: Cc1nc(Nc2ccc(C(F)(F)F)cc2)c2cc(C)oc2n1
- IC50 [1]: 66.2 nM
- IC50 [2]: 66.1 nM
- IC50 [3]: 122 nM

SMILES: Cc1nc(Nc2ccccc2)c2cc(C)oc2n1
- IC50 [3]: 113 nM
